The target in assay [1] is T1, Acetylcholinesterase (Homo sapiens, UniProt P22303). Briefly: Inhibition of human AChE using acetylthiocholine iodide as substrate at 10 uM incubated for 1 mins by spectrophotometric Ellman's method. Put shortly: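 Recombinant human AChE, modified Ellman assay; compound in DMSO (single 10 μM screen) preincubated 5 min with enzyme and 5 mM DTNB in pH 7.4 phosphate buffer. […] Triplicate.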
In general terms: DTNB colorimetry detects thiols as they appear.

The target in assay [2] is T1, Acetylcholinesterase. Briefly: Inhibition of human AChE using acetylthiocholine iodide as substrate incubated for 1 mins by spectrophotometric Ellman's method. Put shortly: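 Modified Ellman assay on recombinant human AChE (acetylthiocholine) or human BChE (butyrylthiocholine). Enzyme, 5 mM DTNB and DMSO compound dilutions at several concentrations preincubated 5 min in pH 7.4 phosphate buffer. Reaction started with 10 mM substrate, ΔA read at 412 nm for 1 min. IC50 is the mean ± SEM of three independent runs, each in triplicate.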

For assay [3], the target named is T2, Cholinesterase (Homo sapiens, UniProt P06276). Briefly: Reversible binding affinity to human BChE using butyrylthiocholine iodide as substrate assessed as reduction in Vmax at 0.445 to 1.400 micromol/L preincubated for 5 min followed by substrate addition and measured after 1 mins by Lineweaver-Burk plot analysis. The conditions noted are these: dose 0.445-1.4 µmol/L, time 6.0 min. Put shortly: (§1)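 Recombinant human BChE at final activity 0.002 U/μL in phosphate buffer. […] Km, Vmax, Ki and Ki' came from nonlinear regression of velocity curves. Lineweaver–Burk plots were drawn by linear regression.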

For assay [4], the target named is T2, Cholinesterase. Put plainly: Reversible binding affinity to human BChE using butyrylthiocholine iodide as substrate assessed as reduction in Km at 0.445 to 1.400 micromol/L preincubated for 5 min followed by substrate addition and measured after 1 mins by Lineweaver-Burk plot analysis. As to conditions: dose 0.445-1.4 µmol/L, time 6.0 min. Put shortly: as §1

The target of assay [5] is T2, Cholinesterase. Briefly: Inhibition of human BChE using butyrylthiocholine iodide as substrate incubated for 1 mins by spectrophotometric Ellman's method.

pIC50: −log10 of the molar value. The source made the active and inactive calls. No cut-off for these calls is given here. Where only a bound is given, the exact number is not on record here.

T1 sequence (P22303 whole entry): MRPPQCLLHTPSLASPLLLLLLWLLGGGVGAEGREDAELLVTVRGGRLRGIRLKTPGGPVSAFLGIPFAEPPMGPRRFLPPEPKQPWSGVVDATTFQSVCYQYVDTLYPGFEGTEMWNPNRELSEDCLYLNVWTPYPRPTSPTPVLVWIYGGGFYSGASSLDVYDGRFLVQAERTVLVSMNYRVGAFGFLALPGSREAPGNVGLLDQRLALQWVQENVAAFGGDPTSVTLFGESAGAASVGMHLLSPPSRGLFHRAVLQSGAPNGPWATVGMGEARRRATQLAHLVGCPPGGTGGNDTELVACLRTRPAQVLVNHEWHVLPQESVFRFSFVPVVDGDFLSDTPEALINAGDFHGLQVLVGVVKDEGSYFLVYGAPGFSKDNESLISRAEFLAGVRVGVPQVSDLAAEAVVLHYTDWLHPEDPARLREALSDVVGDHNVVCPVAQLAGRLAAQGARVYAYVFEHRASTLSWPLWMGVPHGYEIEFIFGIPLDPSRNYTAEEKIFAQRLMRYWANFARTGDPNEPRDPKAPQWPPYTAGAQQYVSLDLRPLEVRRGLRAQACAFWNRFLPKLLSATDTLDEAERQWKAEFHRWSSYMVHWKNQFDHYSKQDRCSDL
T2 sequence (P06276 whole entry): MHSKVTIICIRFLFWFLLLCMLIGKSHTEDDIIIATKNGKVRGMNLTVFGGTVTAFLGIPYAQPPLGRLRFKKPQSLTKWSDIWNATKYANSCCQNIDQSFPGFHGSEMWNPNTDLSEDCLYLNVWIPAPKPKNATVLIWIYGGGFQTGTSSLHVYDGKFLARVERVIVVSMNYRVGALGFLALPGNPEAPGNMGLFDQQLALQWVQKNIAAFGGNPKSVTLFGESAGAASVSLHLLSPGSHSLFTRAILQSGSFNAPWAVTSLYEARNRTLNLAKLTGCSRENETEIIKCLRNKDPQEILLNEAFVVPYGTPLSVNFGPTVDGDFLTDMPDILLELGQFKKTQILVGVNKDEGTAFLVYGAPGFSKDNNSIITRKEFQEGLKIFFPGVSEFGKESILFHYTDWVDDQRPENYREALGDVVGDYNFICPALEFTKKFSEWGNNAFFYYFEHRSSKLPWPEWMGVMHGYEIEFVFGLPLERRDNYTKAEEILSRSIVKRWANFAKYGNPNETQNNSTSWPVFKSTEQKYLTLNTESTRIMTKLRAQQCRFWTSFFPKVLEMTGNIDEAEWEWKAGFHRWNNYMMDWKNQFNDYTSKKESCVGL

With `CCCN(Cc1ccccc1)Cc1ccc(OCc2ccccc2)cc1`, on Acetylcholinesterase [1], the inhibition result was “inactive”.

On to `C=CCN(CCc1ccccc1)Cc1cccc(OCc2ccccc2)c1`, for which, on Acetylcholinesterase [1], the inhibition result is “inactive”.

On to `C=CCN(Cc1ccccc1)Cc1cccc(OCc2ccccc2)c1`, for which the inhibition entry at Acetylcholinesterase [1] is “inactive”.

For the molecule `c1ccc(CCNCc2ccc(OCc3ccccc3)cc2)cc1`, the inhibition entry at Acetylcholinesterase [1] is “inactive”.

Take `CCCOc1ccc(CCN(CCC)Cc2ccc(OCc3ccccc3)cc2)cc1`: the inhibition entry on Acetylcholinesterase [1] is “inactive”.

With `CCN(Cc1ccccc1)Cc1cccc(OCc2ccccc2)c1`, the inhibition entry on Acetylcholinesterase [1] is “inactive”.

Turning to `c1ccc(COc2ccc(CNCc3ccccn3)cc2)cc1`, on Acetylcholinesterase [1], the inhibition entry is “inactive”.

With `c1ccc(CCCNCc2ccc(OCc3ccccc3)cc2)cc1`, the inhibition entry on Acetylcholinesterase [1] was “inactive”.

Take `CCCN(CCCc1ccccc1)Cc1ccc(OCc2ccccc2)cc1`: at Acetylcholinesterase [1], the inhibition entry is “inactive”.

For the molecule `c1ccc(CCCNCc2cccc(OCc3ccccc3)c2)cc1`, the inhibition result at Acetylcholinesterase [1] was “inactive”.

For the molecule `CN(CCc1ccc(O)cc1)Cc1cc2c(cc1-c1cccc3c1N(C)CC3)OCO2`, the pIC50 (in general, the IC50 on a negative log10 scale, so that one unit is a factor of ten) on Acetylcholinesterase [2] is less than 4.00.

`CCN(Cc1ccccc1)Cc1ccc(OCc2ccccc2)cc1`: at Acetylcholinesterase [1], the inhibition result was “inactive”.

On to `COc1cccc(CCNCc2cccc(OCc3ccccc3)c2)c1`, for which the inhibition result at Acetylcholinesterase [1] was “inactive”.

In the case of `CCN(CCc1ccccc1)Cc1cccc(OCc2ccccc2)c1`, the inhibition entry at Acetylcholinesterase [1] is “inactive”.

In the case of `CCCN(CCc1ccc(O)cc1)Cc1ccc(OCc2ccccc2)cc1`, the result on Cholinesterase [3] and at Cholinesterase [4] was Active. Also, on Acetylcholinesterase [1], the inhibition result is “inactive”.

As to `CCCN(Cc1ccc(OCc2ccccc2)cc1)C(C)CCc1ccccc1` (stereo not given), the inhibition entry on Acetylcholinesterase [1] was “inactive”.

For `CC(CCc1ccccc1)NCc1ccc(OCc2ccccc2)cc1` (stereo not given), at Acetylcholinesterase [1], the inhibition entry was “inactive”.

With `C=CCOc1ccc(CCNCc2cccc(OCc3ccccc3)c2)cc1`, the inhibition entry on Acetylcholinesterase [1] was “inactive”.

`COc1ccc(CNCc2cccc(OCc3ccccc3)c2)cc1OC`: the inhibition result on Acetylcholinesterase [1] was “inactive”.

With `CCN(Cc1ccc(OCc2ccccc2)cc1)C(C)CCc1ccccc1` (stereo not given), the inhibition result at Acetylcholinesterase [1] was “inactive”.

As to `Clc1ccc(CCNCc2ccc(OCc3ccccc3)cc2)cc1`, the inhibition entry at Acetylcholinesterase [1] is “inactive”.

In the case of `c1ccc(COc2ccc(CNCCc3ccccn3)cc2)cc1`, the inhibition result on Acetylcholinesterase [1] is “inactive”.

With `COc1cccc(CCNCc2ccc(OCc3ccccc3)cc2)c1`, on Acetylcholinesterase [1], the inhibition entry is “inactive”.

With `COc1ccc(CCNCc2ccc(OCc3ccccc3)cc2)cc1`, the inhibition entry on Acetylcholinesterase [1] was “inactive”.

In the case of `C=CCOc1ccc(CCN(CC=C)Cc2ccc(OCc3ccccc3)c(OC)c2)cc1`, on Cholinesterase [5], the pIC50 is less than 5.00.

As to `COc1ccccc1CCNCc1ccc(OCc2ccccc2)cc1`, the inhibition entry on Acetylcholinesterase [1] is “inactive”.

As for `c1ccc(CNCc2ccc(OCc3ccccc3)cc2)cc1`, the inhibition result at Acetylcholinesterase [1] is “inactive”.

In the case of `COc1ccccc1CCNCc1cccc(OCc2ccccc2)c1`, on Acetylcholinesterase [1], the inhibition result was “inactive”.

`c1ccc(CCNCc2cccc(OCc3ccccc3)c2)cc1`: the inhibition entry at Acetylcholinesterase [1] is “inactive”.

Consider `c1ccc(CCCCNCc2ccc(OCc3ccccc3)cc2)cc1`, for which the inhibition entry at Acetylcholinesterase [1] is “inactive”.

Turning to `Oc1ccc(CCNCc2cccc(OCc3ccccc3)c2)cc1`, the inhibition entry at Acetylcholinesterase [1] is “inactive”.

With `c1ccc(CNCc2cccc(OCc3ccccc3)c2)cc1`, the inhibition result at Acetylcholinesterase [1] is “inactive”.

For `C=CCOc1ccc(CCN(CC=C)Cc2cccc(OCc3ccccc3)c2)cc1`, the inhibition entry on Acetylcholinesterase [1] was “inactive”.

As for `CCN(CCCc1ccccc1)Cc1cccc(OCc2ccccc2)c1`, the inhibition result at Acetylcholinesterase [1] was “inactive”.

Take `COc1ccc(CCNCc2cccc(OCc3ccccc3)c2)cc1`: at Acetylcholinesterase [1], the inhibition result is “inactive”.

As to `CCCN(CCc1ccccc1)Cc1cccc(OCc2ccccc2)c1`, the inhibition result on Acetylcholinesterase [1] is “inactive”.

Take `CCCN(CCCc1ccccc1)Cc1cccc(OCc2ccccc2)c1`: at Acetylcholinesterase [1], the inhibition result is “inactive”.

Take `C=CCN(CCc1ccc(O)cc1)Cc1cccc(OCc2ccccc2)c1`: the inhibition result at Acetylcholinesterase [1] was “inactive”.

Turning to `CC(CNCc1ccc(OCc2ccccc2)cc1)c1ccccc1` (stereo not given), the inhibition result on Acetylcholinesterase [1] is “inactive”.

Regarding `Oc1ccc(CCNCc2ccc(OCc3ccccc3)cc2)cc1`, the inhibition entry on Acetylcholinesterase [1] is “inactive”.

As for `CC(CNCc1cccc(OCc2ccccc2)c1)c1ccccc1` (stereo not given), the inhibition result on Acetylcholinesterase [1] is “inactive”.

On to `C=CCN(CCCc1ccccc1)Cc1cccc(OCc2ccccc2)c1`, for which the inhibition entry on Acetylcholinesterase [1] was “inactive”.

Regarding `Clc1cccc(NCc2cccc(OCc3ccccc3)c2)c1`, on Acetylcholinesterase [1], the inhibition result was “inactive”.

Source of the values: ChEMBL document CHEMBL5532688, “Carltonine-derived compounds for targeted butyrylcholinesterase inhibition” (RSC Med Chem, 2024).
